# PAFAH1B3 inh – PAFAH1B3 (human) inhibition | recombinant PAFAH1B3, FP-rhodamine probe, fluorescence polarization | AID 492972 | 0.28% of 340,000 active | inhibition, % at 3.39 µM;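 active = inhibition above the screen-wide average of all tested compounds plus 3 SD, cut at about 25% in these data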;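 note: 0% = enzyme with DMSO only and 100% = wells lacking PAFAH1B3 protein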
# Target sequence (Q15102 whole entry, looked up): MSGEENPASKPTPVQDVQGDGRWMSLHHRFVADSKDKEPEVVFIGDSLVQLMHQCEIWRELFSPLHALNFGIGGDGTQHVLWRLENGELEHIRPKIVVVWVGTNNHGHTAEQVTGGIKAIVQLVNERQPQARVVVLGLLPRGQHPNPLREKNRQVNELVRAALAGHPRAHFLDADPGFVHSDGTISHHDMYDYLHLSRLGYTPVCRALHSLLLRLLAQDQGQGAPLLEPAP
# PAFAH1B2 FP inh – inhibitors of human PAFAH1B2 | recombinant PAFAH1B2, FP-rhodamine activity probe, fluorescence polarization | inhibition, % at 3.39 µM | 1.2% of 340,000 active | P68402 | AID 492953;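 active = inhibition above the mean of all tested compounds plus 3 SD, cut at about 24% in these data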;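 note: 0% = enzyme with DMSO and 100% = wells lacking PAFAH1B2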
# Target sequence (P68402 whole entry, looked up): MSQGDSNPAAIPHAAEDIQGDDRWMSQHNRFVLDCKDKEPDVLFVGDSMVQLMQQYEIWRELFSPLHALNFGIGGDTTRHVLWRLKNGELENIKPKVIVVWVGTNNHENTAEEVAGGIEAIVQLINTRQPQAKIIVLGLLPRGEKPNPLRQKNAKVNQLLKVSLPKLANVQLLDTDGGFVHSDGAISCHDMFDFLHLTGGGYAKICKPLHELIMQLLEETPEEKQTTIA
# pPAFAH FP inh – pPAFAH (human) enzyme inhibition; 1.5% of 330,000 active; recombinant pPAFAH, FP-rhodamine probe fluorescence polarization; Q13093; inhibition, % at 3.39 µM;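 active = inhibition above the mean inhibition across the screen plus 3 SD, cut at about 25% in these data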;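 note: inhibitors block binding of the rhodamine activity-based probe so polarization drops; 0% = enzyme with DMSO and 100% = wells lacking pPAFAH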
# PAFAH2 FP inh – PAFAH2 (human) inhibition; recombinant PAFAH2, FP-rhodamine activity probe, fluorescence polarization; Q99487; inhibition, % at 3.39 µM; 0.99% of 340,000 active; AID 492956;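 active = inhibition above the mean over all tested compounds plus 3 SD, cut at about 30% in these data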;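 note: inhibitors block probe labeling of enzyme so polarization drops; 0% = enzyme with DMSO and 100% = wells lacking PAFAH2 protein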
# ARFGAP1 inhibitor – rat ARFGAP1 inhibition | Q62848 | Arfgap1-stimulated ARF1 GTP hydrolysis, GDP FP detection | inhibition, % at 16.5 µM | 0.26% of 360,000 active | AID 651572;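 active = inhibition above a per-plate limit, mean inhibition of low control wells plus 3 SD, cut at about 25% in these data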;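 note: 0% = DMSO wells with enzyme and 100% = wells lacking Arfgap1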
# Target sequence (Q62848 1-136 limits assumed): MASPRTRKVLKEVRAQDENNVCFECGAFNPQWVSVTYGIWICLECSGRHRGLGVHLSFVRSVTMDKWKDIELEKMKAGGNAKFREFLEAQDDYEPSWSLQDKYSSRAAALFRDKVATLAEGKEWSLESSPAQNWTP
#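 Material: truncated rat Arfgap1 GAP domain; Incubation: compound-enzyme preincubation 20 min, reaction 120 min, detection 60 min, 25 °C; Read-out: percent inhibition of Arfgap1-stimulated GTP hydrolysis; Technique: FP, GDP Alexa 633 tracer displaced from anti-GDP antibody, 620/688 nm; Controls: No-Arfgap1 wells (100%) versus DMSO full-reaction wells (0%); Replication: single well per compound.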
# ASAP1 inh – blocks human ASAP1-stimulated Arf1 GTP hydrolysis | GDP FP detection | Q9ULH1 | AID 624377 | 0.19% of 360,000 active | inhibition, % at 16.5 µM; in the data active = inhibition above about 25%;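 note: 0% = vehicle with enzyme and substrate and 100% = no enzyme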
# * hit, by the source's call; . = not tested or not shown. Hits are enriched below; roughly 2.7% of the tested compounds scored in any of these assays.
SMILES,PAFAH1B3 inh,PAFAH1B2 FP inh,pPAFAH FP inh,PAFAH2 FP inh,ARFGAP1 inhibitor,ASAP1 inh
COc1ccc(NS(=O)(=O)c2cccc(C(=O)NCc3cccnc3)c2)cc1,3.5,2.7,27.3*,6.1,6.9,5.5
COCCCNC(=O)[C@@H](Cc1ccccc1)NC(=O)[C@H]1O[C@@H](n2ccc(=O)[nH]c2=O)[C@H](O)[C@@H]1O,.,.,.,.,-8.3,9.1
COC(=O)N/N=C/c1cc(Br)ccc1O,2.5,2.7,4.2,5.9,9.3,6.2
CN(c1cccc(NC(=O)CSc2ccc(Cl)cc2)c1)S(C)(=O)=O,-0.8,49.5*,29.4*,9.6,-5.4,7.3
COC(=O)c1sc(NC(=S)NNC(=O)c2c(Br)c(C)nn2C)c(C(=O)OC)c1C,13.4,6.6,20.5,30.0*,9.1,16.5
O=S1(=O)N[C@@H](Cc2ccccc2)COc2cccc(NCCCN3CCOCC3)c21,.,.,.,.,6.7,3.8
O=C(O)CC1NCCc2ccccc21 (stereo not given),0.5,2.1,-7.1,0.2,1.4,8.3
Cc1cc(NS(=O)(=O)c2ccccc2)ccc1NS(=O)(=O)c1ccccc1,4.8,28.3*,.,11.9,12.6,-9.4
N/C(=N\OC(=O)CCC1CCCCC1)c1cccc([N+](=O)[O-])c1,4.1,40.5*,10.0,15.6,.,.
CC1CN(CC(=O)Nc2ccc(S(N)(=O)=O)cc2)CC(C)O1 (stereo not given),8.7,-0.1,3.7,5.1,.,.
O=C(CN1CCC(NC(=O)c2ccco2)CC1)Nc1ccccc1[N+](=O)[O-],.,.,-1.7,.,.,.
CN(CC(=O)Nc1cccc(F)c1)C(=O)CCNC(=O)c1ccco1,6.7,4.1,1.1,-1.6,-0.4,-10.2
CCOc1ccc(N2C(=O)CS/C2=C(\C(Cl)=C(Cl)Cl)[N+](=O)[O-])cc1,10.6,2.0,27.8*,-0.2,.,.
C(=C\c1ccco1)/c1ccc2ccccc2n1,.,.,26.0*,.,-7.5,-0.1
Cc1nnc(NC(=O)c2cc(-c3ccco3)nc3ccccc23)s1,6.9,2.9,27.2*,5.8,-3.5,-10.1
Cc1ccc(CNC(=O)C(=O)NCC2CCCN2S(=O)(=O)c2cc(C)ccc2C)cc1 (stereo not given),6.5,28.0*,9.1,2.1,-0.2,4.3
CCc1nc2ccc(C(=O)NCc3ccc(OC)cc3)cn2c1N(CC)CCOC,.,.,.,.,-1.8,3.0
O=C(CCN1C(=O)/C(=C\C=C\c2ccccc2)SC1=S)Nc1ccccc1C(=O)O,7.6,4.9,29.8*,9.0,17.0,12.6
O=c1[nH]c2c(s1)C(c1ccccc1)C1C3CCC(C3)C1S2 (stereo not given),8.5,40.7*,11.8,-1.2,-8.3,0.5
CC1=NN(c2ccccc2)C(=O)/C1=C/c1ccc(Cl)cc1,7.2,8.7,.,13.7,27.7*,-9.7
COc1ccc2c(/C=N/Nc3ccc(C(=O)O)cc3)c[nH]c2c1,6.3,-1.4,27.8*,-3.5,0.0,16.9
CN1C(=O)c2cccc3c(Cl)ccc(c23)C1=O,-1.8,-0.7,3.0,4.8,13.8,-4.0
CC(C)=CCC/C(C)=C/CNC(=O)C[C@H]1C[C@H](C(=O)N2CCOCC2)[C@@]2(C)c3[nH]c4cc(CCC(=O)N(C)C)ccc4c3CCN2C1=O,2.3,-2.0,29.9*,-0.7,1.5,2.3
COCCn1c(N)c(S(=O)(=O)c2cccs2)c2nc3ccccc3nc21,47.7*,24.7*,-5.5,10.7,19.9,12.8
O=C(C1=COCCO1)N1CCN(c2nc3ccc([N+](=O)[O-])cc3s2)CC1,8.5,1.5,0.9,-7.3,9.8,28.3*
SMILES,PAFAH1B3 inh,PAFAH1B2 FP inh,pPAFAH FP inh,PAFAH2 FP inh,ARFGAP1 inhibitor,ASAP1 inh
COc1cccc(CNC(=O)[C@H]2CCCN2C(=O)[C@H]2CCCN2C(=O)c2ccccc2C(F)(F)F)c1,.,.,.,.,-2.4,17.8
Cc1cc2c(cc1S(=O)(=O)Nc1ccc(OC(F)(F)F)cc1)OCC(=O)N2,7.8,13.5,34.1*,1.8,3.0,7.3
COc1cc(CNCc2ccncc2)cc(Br)c1OCc1ccccc1F,9.7,-1.1,3.0,-7.1,-4.2,13.2
Cc1ccc(NC(=S)NNc2ccc([N+](=O)[O-])cc2S(=O)(=O)Nc2ccccc2C(=O)O)cc1C,17.8,25.1*,29.0*,38.4*,-3.8,3.9
COc1cc(C(=O)NCC(c2ccco2)N2CCOCC2)cc(OC)c1OC (stereo not given),4.3,7.2,3.1,10.5,-3.4,-14.8
S=C(SCc1nc(-c2ccc(Cl)cc2)no1)N1CCSCC1,.,.,.,.,8.1,18.8
COc1cccc(COC(=O)c2ccc3c(c2)NC(=O)C(C)S3)c1OC (stereo not given),0.2,-1.9,5.0,4.5,11.8,13.9
CCCCCCCCNC(=O)CC(NS(=O)(=O)c1ccc(NC(C)=O)cc1)C(C)C (stereo not given),13.2,7.1,31.7*,1.5,6.4,-3.7
COC(=O)[C@]12CCCCC=C1N(Cc1ccco1)C(=O)[C@H](CC(=O)NCc1ccccc1)C2,.,.,.,.,9.9,1.4
CSc1cccc(NC(=O)/C=C/c2ccco2)c1,-4.2,-1.5,25.1*,-0.4,4.0,-13.7
CCCc1nc2c(C)cc(Br)cn2c1Cc1cccc(Cl)c1,.,.,.,.,-13.7,12.9
Cc1cccc(CS(=O)(=O)Cc2ccc(C(=O)NCCc3ccccc3)o2)c1,7.6,3.6,28.6*,6.2,-8.0,3.6
O=S1(=O)N[C@@H](Cc2ccccc2)COc2cccc(N3CCCC3)c21,.,.,.,.,19.3,3.4
Cc1ccc(OCC(=O)Nc2ccc(N3CCCC3)cc2)cc1C,11.5,2.7,29.7*,16.3,18.4,22.9
CC(O)(CS(=O)(=O)Cc1ccccc1Cl)C(=O)Nc1cccc(C(F)(F)F)c1 (stereo not given),5.4,1.9,1.8,-7.6,3.4,-0.3
CCOC(=O)C1=C(CSc2nc3c(cc2C#N)CN(C)CC3)OC(N)=C(C#N)C1c1ccc(Cl)cc1 (stereo not given),9.3,3.0,29.0*,4.3,0.1,0.5
Cc1[nH]c2ccccc2c1CC(=O)Nc1ccc(Nc2cccnc2)c(-c2ccc(Oc3ccccc3)cc2)c1,.,.,.,.,8.4,16.4
O=C(COC(=O)C12CC3CC(CC(Br)(C3)C1)C2)NNC(=O)c1ccccc1,5.0,51.6*,3.6,2.7,-9.4,-0.8
CC1=C(CC(=O)c2ccc(Cl)cc2)C(=O)c2ccccc2C1=O,7.8,6.2,28.1*,1.7,0.2,-9.7
c1ccc(-c2csc3ncnc(NCC4COc5ccccc5O4)c23)cc1 (stereo not given),5.9,4.9,33.5*,-2.5,-5.6,-6.4
